In ChEMBL document CHEMBL2429860, “4-Phenyl-3,4-dihydroquinolone derivatives from Aspergillus nidulans MA-143, an endophytic fungus isolated from the mangrove plant Rhizophora stylosa” (J Nat Prod, 2013):
The source made the active and inactive calls. No cut-off for these calls is given here.

Tests used:
[1] = Toxicity in brine shrimp; format: organism-based; details: artemia salina, in vivo; read-out: LD50 (the source's name)
Method in brief: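 Lethality test using brine shrimp (Artemia salina).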

K562 = assay: Cytotoxicity against human K562 cells; format: functional, cell-based
HL-60 = assay: Cytotoxicity against human HL60 cells; format: functional, cell-based
MDA-MB-231 = assay: Cytotoxicity against human MDA-MB-231 cells; format: functional, cell-based
Bel-7402 = assay: Cytotoxicity against human Bel7402 cells; format: functional, cell-based
Escherichia coli = assay: Antibacterial activity against Escherichia coli by well diffusion method; format: functional, organism-based
Method in brief: (§1)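 Agar well diffusion test run against E. coli and S. aureus, with chloromycetin as the positive control.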

Staphylococcus aureus = assay: Antibacterial activity against Staphylococcus aureus by well diffusion method; format: functional, organism-based; method in brief: as §1

## CO[C@@H]1C(=O)Nc2ccc(/C=C/[C@@]3(C)CC[C@H](C(C)(C)O)O3)c(O)c2[C@@]1(O)c1ccccc1
[1]
  LC50: 7.1 µM
K562
  Activity: inactive
HL-60
  Activity: inactive
MDA-MB-231
  Activity: inactive
Bel-7402
  Activity: inactive
Escherichia coli
  Activity: inactive
Staphylococcus aureus
  Activity: inactive

## CO[C@@H]1C(=O)Nc2ccc(CC=C(C)C)c(O)c2[C@@]1(O)c1ccccc1
[1]
  LC50: 4.5 µM
K562
  Activity: inactive
HL-60
  Activity: inactive
MDA-MB-231
  Activity: inactive
Bel-7402
  Activity: inactive
Escherichia coli
  Activity: inactive
Staphylococcus aureus
  Activity: inactive

## O=C1Nc2ccccc2[C@@](O)(c2ccc(O)cc2)[C@@H]1O
K562
  Activity: inactive
HL-60
  Activity: inactive
MDA-MB-231
  Activity: inactive
Bel-7402
  Activity: inactive
Escherichia coli
  Activity: inactive
Staphylococcus aureus
  Activity: inactive

## C=C(C)[C@H]1CC[C@](C)(/C=C/c2ccc3c(c2O)[C@@](O)(c2ccccc2)[C@H](OC)C(=O)N3)O1
K562
  Activity: inactive
HL-60
  Activity: inactive
MDA-MB-231
  Activity: inactive
Bel-7402
  Activity: inactive
Escherichia coli
  Activity: inactive
Staphylococcus aureus
  Activity: inactive

## CO[C@@H]1C(=O)Nc2ccccc2[C@@]1(O)c1ccccc1
K562
  Activity: inactive
HL-60
  Activity: inactive
MDA-MB-231
  Activity: inactive
Bel-7402
  Activity: inactive
Escherichia coli
  Activity: inactive
Staphylococcus aureus
  Activity: inactive

## CO[C@@H]1C(=O)Nc2ccc(O)cc2[C@@]1(O)c1ccccc1
K562
  Activity: inactive
HL-60
  Activity: inactive
MDA-MB-231
  Activity: inactive
Bel-7402
  Activity: inactive
Escherichia coli
  Activity: inactive
Staphylococcus aureus
  Activity: inactive

## CO[C@@H]1C(=O)Nc2ccc(/C=C/[C@]3(C)CCC(=O)[C@@H](C)C3)c(O)c2[C@@]1(O)c1ccccc1 [AFLAQUINOLONE A]
[1]
  LC50: 5.5 µM
